Measurements from ChEMBL document CHEMBL4138269, “Dual NAMPT/HDAC Inhibitors as a New Strategy for Multitargeting Antitumor Drug Discovery” (ACS Med Chem Lett, 2018).
pIC50: −log10 of the molar value. Activity calls are given as the source filed them. The rule behind the calls is not given here.

Columns and labels:
[1] = target: T1, Histone deacetylase 1 (Homo sapiens, UniProt Q13547); assay: Inhibition of recombinant full length human C-terminal His/flag-tagged HDAC1 expressed in baculovirus infected Sf9 insect cells after 30 mins by fluorescence assay
T1 sequence (Q13547 whole entry): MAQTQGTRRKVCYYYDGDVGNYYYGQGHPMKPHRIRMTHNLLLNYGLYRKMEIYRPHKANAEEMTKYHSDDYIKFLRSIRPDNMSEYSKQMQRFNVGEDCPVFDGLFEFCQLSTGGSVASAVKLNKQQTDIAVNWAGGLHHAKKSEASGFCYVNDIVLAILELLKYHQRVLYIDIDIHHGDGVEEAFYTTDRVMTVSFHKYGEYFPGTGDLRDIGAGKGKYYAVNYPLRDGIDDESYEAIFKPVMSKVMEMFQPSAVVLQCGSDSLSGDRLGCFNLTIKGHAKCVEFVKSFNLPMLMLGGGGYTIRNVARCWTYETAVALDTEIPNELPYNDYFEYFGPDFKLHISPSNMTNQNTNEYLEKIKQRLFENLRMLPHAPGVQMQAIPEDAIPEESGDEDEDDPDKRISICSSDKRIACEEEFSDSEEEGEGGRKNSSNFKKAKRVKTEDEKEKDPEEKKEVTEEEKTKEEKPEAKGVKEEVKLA

[2] = target: T2, Nicotinamide phosphoribosyltransferase (Homo sapiens, UniProt P43490); assay: Inhibition of NAMPT (unknown origin) using NAM as substrate incubated for 5 mins followed by substrate addition measured after 15 mins by fluorometric method
Target sequence in this assay (P43490 whole entry): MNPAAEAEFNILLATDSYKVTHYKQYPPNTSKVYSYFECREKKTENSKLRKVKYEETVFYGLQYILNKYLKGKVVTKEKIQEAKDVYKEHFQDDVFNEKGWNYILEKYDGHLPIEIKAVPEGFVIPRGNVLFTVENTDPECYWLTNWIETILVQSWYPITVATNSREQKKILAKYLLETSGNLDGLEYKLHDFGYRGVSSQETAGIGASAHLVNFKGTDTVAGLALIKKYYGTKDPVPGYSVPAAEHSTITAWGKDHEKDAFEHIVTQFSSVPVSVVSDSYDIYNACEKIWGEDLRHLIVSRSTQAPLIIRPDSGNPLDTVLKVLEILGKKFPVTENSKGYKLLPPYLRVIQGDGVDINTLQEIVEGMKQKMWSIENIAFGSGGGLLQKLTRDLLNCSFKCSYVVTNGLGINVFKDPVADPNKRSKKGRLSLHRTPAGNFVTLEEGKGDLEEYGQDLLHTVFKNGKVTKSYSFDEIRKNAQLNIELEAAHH

[3] = system: A549; assay: cells; assay type: functional, cell-based; details: Homo sapiens, A549, 72 h
[4] = system: HepG2; assay: cells; assay type: functional, cell-based; details: Homo sapiens, HepG2, 72 h
[5] = system: HCT-116; assay: cells; assay type: functional, cell-based; details: Homo sapiens, HCT-116, 72 h
[6] = target: T3, Histone deacetylase (Homo sapiens) (UniProt Q13547+O15379+Q9UBN7+Q92769+Q9UQL6+Q8WUI4+Q9BY41+Q96DB2+P56524+Q9UKV0+Q969S8); assay: Inhibition of HDAC in human HCT116 cells assessed as increase in acetyl-histone H3 level at 1 to 5 uM after 24 hrs by Western blot analysis; assay type: cell-based
How it was run: (§1)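 HCT116 cells were treated for 24 h at 1 μM and 5 μM. Acetylated histone H3 and acetylated histone H4 were detected by Western blot.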

[7] = target: T4, Protein deacetylase HDAC6 (Homo sapiens, UniProt Q9UBN7); assay: Inhibition of recombinant human full length C-terminal flag-tagged HDAC6 expressed in baculovirus infected Sf9 insect cells after 30 mins by fluorescence assay
T4 sequence (Q9UBN7 whole entry): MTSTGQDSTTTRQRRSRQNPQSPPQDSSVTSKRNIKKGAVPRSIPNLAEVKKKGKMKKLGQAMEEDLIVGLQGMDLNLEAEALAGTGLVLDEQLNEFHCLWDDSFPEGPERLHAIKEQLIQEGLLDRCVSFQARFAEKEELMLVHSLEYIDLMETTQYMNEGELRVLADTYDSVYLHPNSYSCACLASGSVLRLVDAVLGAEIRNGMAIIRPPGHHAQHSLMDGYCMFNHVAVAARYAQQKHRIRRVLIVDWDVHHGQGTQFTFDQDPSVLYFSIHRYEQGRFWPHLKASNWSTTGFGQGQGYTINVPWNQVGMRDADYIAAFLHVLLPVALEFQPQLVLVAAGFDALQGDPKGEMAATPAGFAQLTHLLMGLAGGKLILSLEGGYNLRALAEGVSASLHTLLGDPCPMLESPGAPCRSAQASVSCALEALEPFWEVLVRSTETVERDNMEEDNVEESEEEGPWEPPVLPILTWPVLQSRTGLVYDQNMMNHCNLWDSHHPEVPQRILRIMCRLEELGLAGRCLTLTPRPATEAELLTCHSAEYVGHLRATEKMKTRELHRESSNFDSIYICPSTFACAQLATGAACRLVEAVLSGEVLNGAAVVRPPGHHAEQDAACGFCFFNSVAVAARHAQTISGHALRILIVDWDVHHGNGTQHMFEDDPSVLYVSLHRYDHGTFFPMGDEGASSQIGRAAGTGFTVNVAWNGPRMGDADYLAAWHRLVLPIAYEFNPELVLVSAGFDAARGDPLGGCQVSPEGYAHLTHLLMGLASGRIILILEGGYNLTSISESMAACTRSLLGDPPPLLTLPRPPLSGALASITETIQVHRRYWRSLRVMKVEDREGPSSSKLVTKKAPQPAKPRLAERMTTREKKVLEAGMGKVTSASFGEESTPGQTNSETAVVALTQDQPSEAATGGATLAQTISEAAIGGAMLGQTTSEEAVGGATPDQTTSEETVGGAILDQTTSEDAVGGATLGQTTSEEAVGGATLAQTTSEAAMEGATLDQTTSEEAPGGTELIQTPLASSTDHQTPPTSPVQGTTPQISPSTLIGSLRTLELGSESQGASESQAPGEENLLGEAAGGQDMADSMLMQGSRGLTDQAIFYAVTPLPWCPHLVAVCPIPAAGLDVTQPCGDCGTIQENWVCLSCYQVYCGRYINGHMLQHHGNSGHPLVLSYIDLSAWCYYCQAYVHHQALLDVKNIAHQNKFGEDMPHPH

[8] = system: HCT-116; assay: animal or person; assay type: functional, Homo sapiens; details: Mus musculus, HCT-116, ip, 72 h, read-out: TGI
[9] = target: Histone deacetylase 2 (Homo sapiens, UniProt Q92769)
Histone deacetylase 2, sequence (Q92769 whole entry): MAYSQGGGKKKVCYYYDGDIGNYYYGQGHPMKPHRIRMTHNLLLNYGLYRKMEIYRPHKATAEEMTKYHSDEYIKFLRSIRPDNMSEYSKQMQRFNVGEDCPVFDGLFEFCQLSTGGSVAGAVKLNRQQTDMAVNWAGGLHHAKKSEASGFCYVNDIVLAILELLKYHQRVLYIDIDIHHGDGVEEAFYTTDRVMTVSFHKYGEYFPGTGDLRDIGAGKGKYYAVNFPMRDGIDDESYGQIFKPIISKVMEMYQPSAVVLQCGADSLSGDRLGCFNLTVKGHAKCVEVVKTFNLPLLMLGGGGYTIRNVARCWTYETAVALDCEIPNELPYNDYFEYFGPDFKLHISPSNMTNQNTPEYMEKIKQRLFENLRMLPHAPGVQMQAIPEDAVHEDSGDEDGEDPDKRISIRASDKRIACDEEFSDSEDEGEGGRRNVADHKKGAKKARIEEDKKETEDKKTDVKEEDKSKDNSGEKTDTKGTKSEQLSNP

[10] = target: Histone deacetylase 4 (Homo sapiens, UniProt P56524); assay: Inhibition of recombinant human N-terminal GST-tagged HDAC4 (612 to end residues) expressed in baculovirus infected Sf9 insect cells after 30 mins by fluorescence assay
[11] = target: Histone deacetylase 3/NCoR1 (Homo sapiens, UniProt O15379); assay: Inhibition of human recombinant HDAC3/GST-tagged NCOR1 DAD (397 to 503 residues) expressed in baculovirus expression system after 30 mins by fluorescence assay
Histone deacetylase 3/NCoR1, sequence (O15379 whole entry, the tested form may be a part): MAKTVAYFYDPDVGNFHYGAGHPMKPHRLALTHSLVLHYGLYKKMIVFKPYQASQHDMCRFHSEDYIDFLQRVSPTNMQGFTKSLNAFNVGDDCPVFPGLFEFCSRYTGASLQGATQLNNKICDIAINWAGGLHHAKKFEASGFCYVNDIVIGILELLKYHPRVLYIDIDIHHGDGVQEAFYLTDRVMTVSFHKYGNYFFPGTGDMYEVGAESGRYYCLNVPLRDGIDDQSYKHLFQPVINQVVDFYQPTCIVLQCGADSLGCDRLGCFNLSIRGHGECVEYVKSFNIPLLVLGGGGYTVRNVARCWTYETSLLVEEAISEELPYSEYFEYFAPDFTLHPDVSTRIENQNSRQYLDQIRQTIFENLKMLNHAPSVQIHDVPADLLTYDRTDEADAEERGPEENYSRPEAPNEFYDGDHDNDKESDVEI
Histone deacetylase 3/NCoR1, sequence (O75376 whole entry, further chain, the tested form may be a part): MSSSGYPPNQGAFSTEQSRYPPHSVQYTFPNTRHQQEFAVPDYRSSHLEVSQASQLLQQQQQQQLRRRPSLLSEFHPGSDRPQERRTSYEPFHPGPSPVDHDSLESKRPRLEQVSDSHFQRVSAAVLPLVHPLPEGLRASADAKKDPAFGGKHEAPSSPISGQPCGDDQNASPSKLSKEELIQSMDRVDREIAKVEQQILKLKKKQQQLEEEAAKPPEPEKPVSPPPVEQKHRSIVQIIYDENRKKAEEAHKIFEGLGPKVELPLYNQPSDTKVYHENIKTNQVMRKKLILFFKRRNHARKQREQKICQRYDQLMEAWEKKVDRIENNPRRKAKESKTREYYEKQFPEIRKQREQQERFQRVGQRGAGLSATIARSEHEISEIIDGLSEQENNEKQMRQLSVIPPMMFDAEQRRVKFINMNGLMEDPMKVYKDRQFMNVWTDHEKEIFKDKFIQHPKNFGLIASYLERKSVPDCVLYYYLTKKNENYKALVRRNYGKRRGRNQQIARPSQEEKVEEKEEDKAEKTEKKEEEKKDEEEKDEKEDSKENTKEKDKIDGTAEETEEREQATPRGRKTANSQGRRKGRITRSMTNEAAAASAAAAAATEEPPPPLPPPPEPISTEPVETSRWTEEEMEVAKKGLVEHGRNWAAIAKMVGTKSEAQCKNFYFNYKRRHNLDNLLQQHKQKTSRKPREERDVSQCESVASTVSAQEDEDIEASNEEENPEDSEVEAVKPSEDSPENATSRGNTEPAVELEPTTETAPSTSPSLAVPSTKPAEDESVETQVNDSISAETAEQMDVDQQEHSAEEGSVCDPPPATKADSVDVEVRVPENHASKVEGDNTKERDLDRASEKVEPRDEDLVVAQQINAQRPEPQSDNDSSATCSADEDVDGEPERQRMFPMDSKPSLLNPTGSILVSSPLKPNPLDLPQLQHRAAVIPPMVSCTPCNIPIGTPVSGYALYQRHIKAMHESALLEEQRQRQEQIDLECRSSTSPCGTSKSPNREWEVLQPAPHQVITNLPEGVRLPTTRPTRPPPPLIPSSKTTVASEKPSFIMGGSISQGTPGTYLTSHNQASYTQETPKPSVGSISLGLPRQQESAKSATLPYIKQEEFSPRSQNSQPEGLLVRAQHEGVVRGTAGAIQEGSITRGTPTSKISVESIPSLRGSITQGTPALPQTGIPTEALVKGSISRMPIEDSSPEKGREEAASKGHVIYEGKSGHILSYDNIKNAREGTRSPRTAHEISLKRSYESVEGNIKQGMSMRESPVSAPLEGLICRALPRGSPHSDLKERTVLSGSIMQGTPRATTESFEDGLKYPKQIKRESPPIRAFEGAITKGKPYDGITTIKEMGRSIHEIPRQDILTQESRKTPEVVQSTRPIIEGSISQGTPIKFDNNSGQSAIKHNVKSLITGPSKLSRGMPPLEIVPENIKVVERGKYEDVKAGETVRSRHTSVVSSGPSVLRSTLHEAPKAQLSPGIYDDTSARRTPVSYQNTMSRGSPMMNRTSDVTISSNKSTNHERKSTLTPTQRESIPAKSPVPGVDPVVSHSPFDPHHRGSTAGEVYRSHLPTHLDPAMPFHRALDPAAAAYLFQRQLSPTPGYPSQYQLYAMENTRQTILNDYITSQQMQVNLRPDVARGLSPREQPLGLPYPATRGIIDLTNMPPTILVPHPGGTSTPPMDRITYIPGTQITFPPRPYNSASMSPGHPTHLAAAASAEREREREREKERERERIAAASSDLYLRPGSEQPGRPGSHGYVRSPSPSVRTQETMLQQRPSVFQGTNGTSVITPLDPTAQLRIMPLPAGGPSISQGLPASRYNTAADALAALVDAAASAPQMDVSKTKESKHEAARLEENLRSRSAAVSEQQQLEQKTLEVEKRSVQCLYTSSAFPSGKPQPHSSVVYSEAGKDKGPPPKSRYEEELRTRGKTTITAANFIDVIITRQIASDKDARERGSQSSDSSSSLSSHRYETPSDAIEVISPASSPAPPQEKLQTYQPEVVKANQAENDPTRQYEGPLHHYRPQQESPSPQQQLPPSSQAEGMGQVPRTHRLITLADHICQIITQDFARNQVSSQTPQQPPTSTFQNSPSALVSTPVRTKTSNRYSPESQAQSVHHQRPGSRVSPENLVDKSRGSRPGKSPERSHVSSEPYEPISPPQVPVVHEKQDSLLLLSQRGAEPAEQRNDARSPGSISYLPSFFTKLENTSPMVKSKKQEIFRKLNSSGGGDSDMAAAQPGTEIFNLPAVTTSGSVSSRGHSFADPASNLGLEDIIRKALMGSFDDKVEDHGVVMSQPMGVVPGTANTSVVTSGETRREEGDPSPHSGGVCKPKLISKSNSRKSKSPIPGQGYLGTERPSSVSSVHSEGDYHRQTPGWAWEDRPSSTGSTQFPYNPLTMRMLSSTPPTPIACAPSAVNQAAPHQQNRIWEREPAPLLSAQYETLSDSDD

[12] = system: Mus musculus; assay: Toxicity in BALB/C nude mouse xenografted with human HCT116 cells assessed as body weight loss at 25 mg/kg, ip bid administered for 21 consecutive days measured every 3 days; assay type: organism-based; details: in vivo, 72 h
How it was run: (§2)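 HCT116 tumour xenografts were grown in nude mice. Agents were given ip twice daily for 21 consecutive days. Tumour growth and body weight were followed. Tumour growth inhibition (TGI) and relative increment ratio (T/C) were derived. Data are mean ± standard deviation, compared with the control group by Student's t test.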

[13] = target: T2, Nicotinamide phosphoribosyltransferase; assay: Inhibition of NAMPT in human HCT116 cells assessed as decrease in cellular NAD+ level after 24 hrs by MTT dye based spectrophotometric analysis; assay type: cell-based
How it was run: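 HCT116 cells were exposed to a concentration series for 24 h. Cellular NAD+ level was measured and concentration–response curves were fitted.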
Target sequence in this assay (P43490 whole entry, looked up): as the sequence (P43490 whole entry) above

[14] = target: T2, Nicotinamide phosphoribosyltransferase; assay: Binding affinity to NAMPT in human HCT116 cells assessed as change in melting temperature at 10 uM after 3 hrs by CETSA; assay type: cell-based
Target sequence in this assay (P43490 whole entry, looked up): as the sequence (P43490 whole entry) above

[15] = target: T1, Histone deacetylase 1; assay: Potency index, ratio of SAHA IC50 to compound IC50 for recombinant human full length C-terminal His/flag-tagged HDAC1 expressed in baculovirus infected Sf9 insect cells
[16] = target: T5, Histone deacetylase 8 (Homo sapiens, UniProt Q9BY41); assay: Inhibition of recombinant human full length C-terminal His-tagged HDAC8 expressed in baculovirus infected Sf9 insect cells after 30 mins by fluorescence assay
T5 sequence (Q9BY41 whole entry): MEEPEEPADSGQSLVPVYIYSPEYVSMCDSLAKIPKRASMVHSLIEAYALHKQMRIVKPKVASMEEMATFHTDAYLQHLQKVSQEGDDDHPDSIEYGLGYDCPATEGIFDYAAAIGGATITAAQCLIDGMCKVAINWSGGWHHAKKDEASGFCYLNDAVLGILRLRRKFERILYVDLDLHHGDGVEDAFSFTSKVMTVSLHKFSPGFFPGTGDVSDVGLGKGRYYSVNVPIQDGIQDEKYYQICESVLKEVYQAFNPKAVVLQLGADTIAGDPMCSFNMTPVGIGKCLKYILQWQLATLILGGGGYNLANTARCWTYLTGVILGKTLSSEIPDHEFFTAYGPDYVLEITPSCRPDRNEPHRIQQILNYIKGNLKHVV

[17] = target: T3, Histone deacetylase (Homo sapiens); assay: Inhibition of HDAC in human HCT116 cells assessed as increase in acetyl-histone H4 level at 1 to 5 uM after 24 hrs by Western blot analysis; assay type: cell-based; how it was run: as §1
[18] = system: HCT-116; assay: Antitumor activity against human HCT116 cells xenografted in BALB/C nude mouse assessed as tumor growth inhibition at 15 mg/kg, ip bid administered for 21 consecutive days measured every 3 days; assay type: functional; details: HCT-116, ip, 72 h, read-out: TGI; how it was run: as §2
[19] = system: Mus musculus; assay: Toxicity in BALB/C nude mouse xenografted with human HCT116 cells assessed as body weight loss at 15 mg/kg, ip bid administered for 21 consecutive days measured every 3 days; assay type: organism-based; details: in vivo, 72 h; how it was run: as §2

Row | Compound | pIC50 [1] | pIC50 [2] | pIC50 [3] | pIC50 [4] | pIC50 [5] | other results
1 | O=C(NO)c1ccc(CN(Cc2ccc(F)cc2)c2ncc(C(=O)NCCCn3ccnc3)s2)cc1 | 7.34 | 7.85 | 5.14 | 4.10 | 4.00 | –
2 | O=C(/C=C/c1ccc(CN(Cc2ccc(F)cc2)c2ncc(C(=O)NCCCn3ccnc3)s2)cc1)NO | 7.04 | 7.85 | 5.57 | 4.89 | 4.08 | –
3 | O=C(CCCCCCC(=O)Nc1ccccc1)NO [VORINOSTAT] | – | – | – | – | – | Activity [12]: Non-Toxic
4 | O=C(CCCCCCN(Cc1ccc(F)cc1)c1ncc(C(=O)NCCCn2ccnc2)s1)NO | 7.44 | 7.72 | 5.01 | 5.03 | 5.01 | inhibition [6]: Dose-dependent effect; pIC50 [7]: 8.21; pIC50 [9]: 7.48; pIC50 [10]: 4.68; pIC50 [11]: 8.39; inhibition [13]: Active; ΔTm [14]: 7.36 °C; pIC50 [16]: 6.45; inhibition [17]: Dose-dependent effect
5 | O=C(/C=C/c1cccnc1)NCCCCC1CCN(C(=O)c2ccccc2)CC1 [DAPORINAD] | – | – | 5.43 | – | – | inhibition in vivo at 15 mg/kg [18]: 39%; Activity [19]: Non-Toxic
6 | O=C(CCCCCCCN(Cc1ccc(F)cc1)c1ncc(C(=O)NCCCn2ccnc2)s1)NO | 7.36 | 7.74 | 5.18 | 4.59 | 4.20 | –
7 | O=C(CCCCCN(Cc1ccc(F)cc1)c1ncc(C(=O)NCCCn2ccnc2)s1)NO | 7.00 | 8.15 | 4.27 | 4.52 | 4.72 | –
8 | O=C(CCCCCCN(Cc1ccc(F)cc1)c1ncc(C(=O)NCc2cccnc2)s1)NO | 7.02 | 6.33 | 4.66 | 4.85 | 4.77 | –

Now from value to molecule, other results behind:

Row | pIC50 [1] | pIC50 [2] | pIC50 [3] | pIC50 [4] | pIC50 [5] | Compound | other results
9 | 8.70 | 7.82 | 5.28 | 4.62 | 4.52 | CC(C)CCN(CCCCCCC(=O)NO)c1ncc(C(=O)NCCCn2ccnc2)s1 | inhibition [6]: Dose-dependent effect; pIC50 [7]: 9.19; inhibition in vivo at 25 mg/kg [8]: 42%; pIC50 [9]: 8.17; pIC50 [10]: 4.92; pIC50 [11]: 9.17; Activity [12]: Non-Toxic; inhibition [13]: Active; ΔTm [14]: 3.01 °C; Ratio IC50 [15]: 10; pIC50 [16]: 6.69; inhibition [17]: Dose-dependent effect
10 | 7.22 | 7.70 | 4.89 | 3.97 | 4.07 | CC(C)CCN(CCCCCC(=O)NO)c1ncc(C(=O)NCCCn2ccnc2)s1 | –
11 | 7.44 | 6.66 | 4.72 | 5.15 | 4.92 | CC(C)CCN(CCCCCCC(=O)NO)c1ncc(C(=O)NCc2cccnc2)s1 | –
